We go through 34 compounds from ChEMBL document CHEMBL1255523, “Optimization of N-benzyl-benzoxazol-2-ones as receptor antagonists of macrophage migration inhibitory factor (MIF)” (Bioorg Med Chem Lett, 2010).

Assay [1] has as its target T1, Macrophage migration inhibitory factor (Homo sapiens) (UniProt P14174).
T1 sequence (whole entry): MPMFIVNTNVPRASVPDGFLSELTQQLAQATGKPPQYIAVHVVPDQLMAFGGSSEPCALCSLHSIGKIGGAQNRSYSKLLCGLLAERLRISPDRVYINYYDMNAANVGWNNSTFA
Kind of assay: Inhibition of MIF-dependent ERK1/2 phosphorylation in rheumatoid arthritis patient synovial fibroblasts assessed as total ERK1/2 level at 300 nM after 30 mins.

Assay [2] addresses T1, Macrophage migration inhibitory factor (Homo sapiens). Briefly: Inhibition of human recombinant MIF tautomerase at 30 uM by mass spectrometry analysis.
For assay [3], the target named is T2, MIF/CD74 (Macrophage migration inhibitory factor and HLA-DR antigens-associated invariant chain) (Homo sapiens) (UniProt P14174+P04233). Kind of assay: Inhibition of human recombinant biotinylated MIF/CD74 interaction at 30 uM by mass spectrometry analysis. In kind it is protein assay.
Assay [4] deals with T1, Macrophage migration inhibitory factor (Homo sapiens). Briefly: Inhibition of MIF-dependent ERK1/2 phosphorylation in rheumatoid arthritis patient synovial fibroblasts assessed as phosphorylated ERK1/2 level at 300 nM after 30 mins.
Assay [5] addresses T2, MIF/CD74 (Macrophage migration inhibitory factor and HLA-DR antigens-associated invariant chain) (Homo sapiens). Kind of assay: Inhibition of human recombinant biotinylated MIF/CD74 interaction at up to 10 uM after 30 mins. In kind it is protein assay. The method in brief:
(§1)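 Bound MIF was detected with streptavidin-alkaline phosphatase and p-nitrophenylphosphate substrate. Compounds were tested over 500- to 5000-fold concentration ranges.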

Assay [6] addresses T1, Macrophage migration inhibitory factor (Homo sapiens). Kind of assay: Inhibition of human recombinant MIF tautomerase at up to 0.1 uM.
Assay [7] concerns the target T3, Macrophage migration inhibitory factor (Homo sapiens, UniProt P14174).
T3 sequence (P14174 whole entry): T1 sequence (whole entry)
Kind of assay: Inhibition of human recombinant MIF tautomerase.

Assay [8] has as its target T4, MIF/CD74 (Macrophage migration inhibitory factor and HLA-DR antigens-associated invariant chain) (Homo sapiens, UniProt P04233+P14174).
T4 sequence (P14174 whole entry): T1 sequence (whole entry)
T4 sequence (P04233 whole entry): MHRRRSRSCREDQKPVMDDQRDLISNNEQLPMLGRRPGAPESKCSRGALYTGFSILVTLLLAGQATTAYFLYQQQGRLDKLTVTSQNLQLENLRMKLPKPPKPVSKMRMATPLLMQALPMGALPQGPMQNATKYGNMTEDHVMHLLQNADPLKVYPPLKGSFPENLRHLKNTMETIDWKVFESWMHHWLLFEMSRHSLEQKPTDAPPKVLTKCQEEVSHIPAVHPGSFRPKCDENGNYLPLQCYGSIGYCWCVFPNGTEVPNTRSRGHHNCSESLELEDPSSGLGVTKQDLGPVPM
Briefly: (§2) Inhibition of human recombinant biotinylated MIF/CD74 interaction after 30 mins. In kind it is protein assay. The method, boiled down:
as §1

Assay [9] has as its target T5, MIF/CD74 (Macrophage migration inhibitory factor and HLA-DR antigens-associated invariant chain) (Homo sapiens, UniProt P14174+P04233).
T5 sequence (P14174 whole entry): T1 sequence (whole entry)
T5 sequence (P04233 whole entry): T4 sequence (P04233 whole entry)
The description is as §2. In kind it is protein assay. The method, boiled down: as §1

Active and inactive are the calls of the source. The calls are words filed in the database; no cut-off is given here.

Regarding `Cc1ccc2oc(=O)n(Cc3cccc(O)c3)c2c1`, the inhibition result in assay [1] and in assay [4] was “Active” in each case. Further, the inhibition worked out at 50% in assay [2], 50% in assay [3] and 40% in [5].

For the compound `Cc1ccc2c(c1)oc(=O)n2Cc1ccccc1`, in assay [5], the inhibition is 25%.

For the compound `Ic1cc(-c2ccccc2)ncn1`, the inhibition is 90% in assay [2] and 50% in assay [3].

With `O=c1oc2ccc(F)cc2n1Cc1cccc(O)c1`, the inhibition in assay [6] amounted to 32%; in [5], 18%.

For the compound `Cc1cc2oc(=O)n(Cc3cccc(O)c3)c2cc1C`, the inhibition in assay [6] stood at 33%; in [5], 32%.

With `CCOc1ccccc1Cn1c(=O)oc2ccc(C)cc21`, the inhibition in assay [6] stood at 21%; in assay [5], 45%.

As for `COc1ccc(Cn2c(=O)oc3ccc(C)cc32)cc1`, in assay [7], the IC50 result was “Not Active”.

On to `COc1cccc(Cn2c(=O)oc3ccc(C)cc32)c1`, for which the inhibition in [5] stood at 42%.

Take `COc1cccc(Cn2c(=O)oc3cc(C)c(C)cc32)c1`: the IC50 in assay [8] came out at 0.115 µM. Besides, in assay [6], the inhibition was 25%.

On to `COc1cccc(Cn2c(=O)oc3ccc(CO)cc32)c1`, for which the inhibition in assay [6] turned out to be 44%; in assay [5], 27%.

Consider `O=c1oc2ccccc2n1Cc1ccccc1`, for which the inhibition in assay [5] was found to be 18%. In assay [7] (read-out: IC50), the 50% inhibitory concentration (IC50) was 21 µM.

Regarding `COc1cccc(Cn2c(=O)oc3ccc(OC)cc32)c1`, in [8], the IC50 was determined as 200 µM. The inhibition in assay [6] came out at 41%.

Take `COc1cccc(Cn2c(=O)oc3cc(F)ccc32)c1`: the inhibition in [6] worked out at 35%; in [5], 15%.

Turning to `CCc1ccc2oc(=O)n(Cc3cccc(O)c3)c2c1`, the inhibition in [5] came out at 19%. The half-inhibitory concentration (IC50) in assay [7] (read-out: IC50) is 2.5 µM.

Turning to `Cc1ccc2oc(=O)n(Cc3cccc(F)c3)c2c1`, the IC50 result in assay [7] is recorded as “Not Active”.

Take `COc1cccc(Cn2c(=O)oc3ccc(F)cc32)c1`: the IC50 result in [7] was “Not Active”.

In the case of `CCOc1cc(O)cc(Cn2c(=O)oc3ccc(C)cc32)c1`, the inhibition is 30% in assay [6] and 35% in assay [5].

In the case of `O=c1oc2ccc(O)cc2n1Cc1cccc(O)c1`, the inhibition in [6] is 25%; in assay [5] it was 36%.

For the compound `COc1cccc(Cn2c(=O)oc3cc(C)ccc32)c1`, the figures for the inhibition in assay [6] and in assay [5] were 16% and 24%, respectively.

In the case of `Cc1ccc2oc(=O)n(Cc3cccc(N)c3)c2c1`, the inhibition in [6] was 31%; in assay [5] it was 27%.

On to `O=c1oc2ccc(O)cc2n1Cc1ccccc1`, for which the IC50 entry in [7] is “Not Active”.

In the case of `Cc1ccc2oc(=O)n(Cc3ccc(O)cc3)c2c1`, the IC50 result in assay [7] is given as “Not Active”.

Take `O=c1oc2ccc(CO)cc2n1Cc1cccc(O)c1`: the IC50 in assay [8] is 30 µM; in assay [7], “Not Active”.

For `COc1cccc(Cn2c(=O)oc3ccc(C)cc32)c1OC`, the IC50 in assay [8] was 7 µM. Besides, the inhibition in assay [6] worked out at 32%.

For the compound `CCOc1cccc(Cn2c(=O)oc3ccc(C)cc32)c1`, the inhibition in assay [6] worked out at 20%; in assay [5] it was 30%.

Regarding `COc1ccccc1Cn1c(=O)oc2ccc(O)cc21`, the inhibition in assay [5] was determined as 27%. The IC50 in [7] (read-out: IC50) was 30 µM.

Regarding `CCc1ccc2oc(=O)n(Cc3cccc(OC)c3)c2c1`, the inhibition in [6] was 13%; in assay [5], 15%.

For `O=c1oc2cc(O)ccc2n1Cc1ccccc1`, the inhibition in assay [6] is 28%; in assay [5], 22%.

On to `O=c1oc2cc(F)ccc2n1Cc1cccc(O)c1`, for which the IC50 result in assay [9] and in assay [7] was “Not Active” throughout.

As to `COc1ccc2oc(=O)n(Cc3cccc(O)c3)c2c1`, in assay [8], the IC50 was determined as 0.08 µM. Moreover, the inhibition in [6] was 10%.

`COc1cc(Cn2c(=O)oc3ccc(C)cc32)cc(OC)c1`: the inhibition in assay [6] is 17%; in assay [5] it was 11%.

With `Cc1ccc2c(c1)oc(=O)n2Cc1cccc(O)c1`, the inhibition in [5] came to 10%. In addition, in assay [7] (read-out: IC50), the IC50 is 0.0075 µM.

As for `COc1cccc(Cn2c(=O)oc3ccc(O)cc32)c1OC`, the IC50 in assay [8] came out at 300 µM; in assay [7] (read-out: IC50), 2.1 µM.

Consider `COc1cc(O)cc(Cn2c(=O)oc3ccc(C)cc32)c1`, for which the inhibition in assay [6] was found to be 12%; in assay [5], 22%.

Broadly, the inhibition is the drop in the measured response relative to a control, in per cent. In general, IC50 refers to the midpoint of a concentration-inhibition curve.
